Hits are enriched below; roughly 3% of the tested compounds scored in any of these assays.
Cl transport mod: modulates chloride dependent transport by human KCC2; Q9H2X9; KCC2 cells, thallium flux FluoZin-2 fluorescence; B-score of Tl+ flux slope (higher = more flux/activation; lower = inhibition) at 10 µM; hit rate 2.2% among 190,000;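 active = thallium flux slope and its plate-corrected score both differing from the plate sample mean at a set confidence after two filtering rounds, in either direction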;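 also: slope of fluorescence scaled to starting intensity during 10 to 20 s after thallium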
PKD1 kinase inh: blocks activity of human protein kinase D1 | hit rate 0.056% among 200,000 | PKD1 kinase fluorescence polarization assay | Q15139 | AID 797 | inhibition, % (concentration not given with the values); in the data active = inhibition above about 50%
Rad51 HR inh: blocks human Rad51 in homologous recombination; inhibition, % at 10 µM; hRad51 DNA strand exchange, fluorescence dequenching; Q06609; hit rate 0.085% among 200,000;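 active = inhibition above 40% at the single screening dose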;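 also: 0% = DMSO control wells and 100% = blanks with heterologous ssDNA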
Target sequence (Q06609 whole entry, looked up): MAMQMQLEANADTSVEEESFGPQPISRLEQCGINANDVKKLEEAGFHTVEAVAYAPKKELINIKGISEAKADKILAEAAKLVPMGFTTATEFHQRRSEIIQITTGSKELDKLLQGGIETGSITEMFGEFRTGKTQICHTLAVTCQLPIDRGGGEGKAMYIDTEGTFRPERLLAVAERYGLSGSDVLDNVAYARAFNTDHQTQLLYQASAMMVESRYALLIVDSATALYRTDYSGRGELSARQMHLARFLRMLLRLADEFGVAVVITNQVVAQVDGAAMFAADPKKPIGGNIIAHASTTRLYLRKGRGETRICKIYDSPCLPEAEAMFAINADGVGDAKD
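Test system: preformed human Rad51 ssDNA filaments. Compound dosing: single dose, 10 µM final compound. Incubation: filaments 15 min 37 °C, then compound 30 min. Technique: FRET fluorescence dequenching, excitation 485 nm, emission 520 nm. Read-out basis: percent inhibition from fluorescence, normalised to plate control and blank means. Benchmarks: plate controls and plate blanks.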
ROMK primary: modulators of human ROMK potassium channel. P48048. Tet-inducible ROMK, thallium flux fluorescence; actives lie on both sides. B-score at 10 µM. hit rate 2% among 130,000. AID 1918;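 active = signal ratio slope over the read window, or its plate-corrected B-score, at least 3 SD from the plate mean, either direction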;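 also: B-score of the F/F0 ratio slope over 7 to 12 s after thallium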
Target sequence (P48048 whole entry, looked up): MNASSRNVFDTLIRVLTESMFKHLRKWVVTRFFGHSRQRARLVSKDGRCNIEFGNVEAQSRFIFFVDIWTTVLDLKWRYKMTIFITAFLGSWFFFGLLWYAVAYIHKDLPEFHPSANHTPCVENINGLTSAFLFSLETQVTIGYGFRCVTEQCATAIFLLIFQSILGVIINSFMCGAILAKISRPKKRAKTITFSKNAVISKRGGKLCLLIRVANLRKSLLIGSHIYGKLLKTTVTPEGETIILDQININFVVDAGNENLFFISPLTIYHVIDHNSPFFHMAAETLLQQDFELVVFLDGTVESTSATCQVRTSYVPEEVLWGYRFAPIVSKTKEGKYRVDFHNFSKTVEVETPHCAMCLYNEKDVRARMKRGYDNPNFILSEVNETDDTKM
KCC2 secondary: KCC2 (human) modulation, secondary assay. HEK293-KCC2, thallium flux, FluoZin2 fluorescence; stronger effect = higher value. hit rate 15% among 3,700. normalised thallium flux (F/F0 slope) at 10 µM. shares compounds with Cl transport mod;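 active = thallium flux slope above the same plate's solvent-only control mean plus 3 SD; inconclusive = the two replicate wells disagree; inactive = no significant difference from solvent-only control wells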
KCC2 bumet counter: thallium flux persisting under bumetanide in KCC2 cells, counter-screen secondary assay | shares compounds with Cl transport mod | HEK293-KCC2 + bumetanide/ouabain, thallium flux FluoZin2; stronger effect = higher value | hit rate 49% among 3,700 | normalized thallium flux at 10 µM | AID 1714;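 active = thallium entry rate above the same plate's blocked-transporter control wells by more than 3 SD; inconclusive = the two repeat wells disagree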;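 also: raw slope of fluorescence over initial fluorescence between 10 and 20 s after thallium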
KCC2 secondary2: KCC2 (human) modulation, second secondary assay; shares compounds with Cl transport mod; HEK293-KCC2, thallium flux FluoZin2 fluorescence; actives lie on both sides; F/F0 rise rate, 10–20 s post-thallium; normalized thallium flux at 10 µM; hit rate 23% among 3,700;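 active = thallium flux slope more than 3 SD above or below the plate's solvent-only control mean, mostly below; inconclusive = the two repeat wells disagreed; inactive = no significant shift from solvent-only controls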;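 also: raw slope with 0.1% DMSO as baseline and bumetanide as block control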
HEK293 Tl flux: acts in parental HEK cells, KCC2 counter-screen; shares compounds with Cl transport mod; HEK293 parental cells, thallium flux FluoZin2, ouabain; baseline-ratio fluorescence slope, 10–20 s after thallium; thallium flux rate (normalised fluorescence) at 10 µM; hit rate 46% among 3,700;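 active = thallium flux rate significantly above the same plate's solvent-only control wells, beyond their mean plus 3 SD; inconclusive = the two replicate wells gave conflicting results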
KCC2 ouabain: KCC2 (human) modulation, ouabain retest; shares compounds with Cl transport mod; HEK293-KCC2, thallium flux FluoZin2 fluorescence; bidirectional: low = inhibitor, high = activator; raw Tl+ flux slope (below DMSO = inhibition, above = activation) at 10 µM; hit rate 48% among 3,700; AID 1717;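 active = thallium flux slope beyond 3 SD from same-plate DMSO control mean in most replicates, usually higher, sometimes lower; inconclusive = repeat tests gave conflicting results; inactive = no significant difference from controls in most replicates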;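 also: slope of initial-normalized fluorescence between seconds 10 and 20 after thallium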
HEK293 Tl flux2: counter-screen for KCC2 modulators: effect in parental HEK293 cells; shares compounds with Cl transport mod; thallium flux FluoZin-2 fluorescence slope; thallium flux slope at 10 µM; hit rate 33% among 3,700; AID 1718;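 active = thallium flux slope above the same plate's solvent-control mean plus 3 SD in both duplicate wells; inconclusive = duplicate wells that disagreed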;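 also: run without ouabain in cells lacking the KCC2 cotransporter; slope of fluorescence scaled to its starting value between 10 and 20 s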
ROMK hit retest: retested hit modulating human ROMK potassium channel; shares compounds with ROMK primary; ROMK thallium flux, fluorescence ratio; stronger effect = lower value; normalized thallium flux (F/F0 slope) at 10 µM; hit rate 54% among 3,000;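 active = Flux at 10 µM at least 3 SD below or above vehicle control mean in one or both replicates; inconclusive = no clear call, values can overlap the other calls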
Active calls of the source: *; i = inactive; ? = inconclusive; nt = no result shown.

SMILES | Cl transport mod | PKD1 kinase inh | Rad51 HR inh | ROMK primary | ROMK hit retest | others
Cc1nc2cc(C(F)(F)F)ccc2n1C1CCN(Cc2nnnn2Cc2cccs2)CC1 | -1.34 | 1.8 | -4.2 | -0.445 | nt
CN1C(=O)C(=Cc2ccc(Sc3ccccc3)o2)C(=O)N(C)C1=O | -2.52 | 5.7 | 4.3 | -5.58* | 0.0565*
Cc1cccc(NC(=S)N2CC3CC(C2)c2cccc(=O)n2C3)c1C (configuration not stated) | -1.46 | 0.6 | -0.3 | nt | nt
Cc1nc2cc(C(F)(F)F)ccc2n1C1CCN(Cc2nnnn2Cc2ccc3c(c2)OCO3)CC1 | -4.7* | 7.7 | 4.6 | -0.47 | nt | KCC2 secondary=0.0049;KCC2 bumet counter=0.00517;KCC2 secondary2=?;HEK293 Tl flux=0.00715;KCC2 ouabain=?;HEK293 Tl flux2=0.0112
Cc1nn(CC(C)C)c(Cl)c1C(=O)O | 0.108 | 3.5 | -1.6 | 0.141 | nt
CC12CC[C@H]3[C@@H](CCC4(O)C[C@H](O)CCC34/C=N/NC(=O)Cc3ccccc3)C1(O)CCC2C1=CC(=O)OC1 (some centres not stated) | 0.966 | nt | -5.6 | nt | 0.0855
CCOC(=O)c1c(C)n(CC(O)CN2CCOCC2)c2cc(Br)c(OC)cc12 (configuration not stated) | 1.94 | -3.1 | 19.4 | -0.0088 | nt
O=C(/C=C/c1c[nH]c2ccccc12)c1c(O)n(CCc2ccccc2)c(=O)[nH]c1=O | i | nt | i | nt | 0.04*
Clc1cc(Cl)cc(NC2=NCCS2)c1 | -0.18 | nt | 13.3 | nt | nt
COc1ccc(-n2c(=O)[nH]c3ccccc3c2=O)cc1 | 0.904 | 5.7 | 4.9 | nt | nt | KCC2 secondary=0.00958;KCC2 bumet counter=0.00632;KCC2 secondary2=0.0311;HEK293 Tl flux=0.00841;KCC2 ouabain=0.0193;HEK293 Tl flux2=0.0105
CC1(C)C[C@H]2C=C(C=O)[C@]3(C=O)C[C@]3(C)[C@H]2C1 | -2.99 | -4.5 | 3.3 | -9.94* | 0.05*
Cc1cc(OCCN2CC2)c2ccccc2n1 | -0.0644 | nt | 3.8 | -1.76 | nt
COc1ccccc1N1CCN(Cc2ccc(Br)s2)CC1 | -0.52 | -4.0 | -5.4 | nt | nt
CC1(C)CC(N(CCc2ccccc2)Cc2ccccc2)CCO1 (configuration not stated) | -0.133 | nt | 8.6 | nt | nt
CCN(CC)CCCN=Cc1c(O)n(CCc2ccc(OC)c(OC)c2)c(=O)[nH]c1=O | -6.21* | -2.7 | 2.1 | nt | nt | KCC2 secondary=0.0101;KCC2 bumet counter=0.00674;KCC2 secondary2=0.033;HEK293 Tl flux=?;KCC2 ouabain=0.0244;HEK293 Tl flux2=?
CC(C)(C)c1ccc(C(=O)C2CCCN(C3CCC3)C2)cc1 (configuration not stated) | 1.22 | 0.9 | -3.8 | -0.0215 | nt
COC(=O)c1cccc(N=Cc2c(O)n(Cc3ccc(F)cc3)c(=O)[nH]c2=O)c1 | 1.13 | nt | 11.0 | 0.353 | nt
CCC(=NCc1cccnc1)c1c(O)n(C2CCCCC2)c(=O)[nH]c1=O | -0.893 | -2.5 | -1.6 | -2.15 | nt
CCCCC(=O)N/N=C/c1c(O)n(CC)c(=S)[nH]c1=O | -0.698 | -1.1 | 5.4 | 1.88* | 0.0767
O=c1[nH]c(O)c(N=Nc2cc([N+](=O)[O-])ccc2O)c(=O)[nH]1 | nt | -4.2 | 8.6 | nt | nt | KCC2 secondary=0.00723;KCC2 bumet counter=?;KCC2 secondary2=0.032;HEK293 Tl flux=0.00796;KCC2 ouabain=0.019;HEK293 Tl flux2=0.0117
CCC(=NCc1ccco1)c1c(O)n(C2CCCCC2)c(=O)[nH]c1=O | nt | -18.4 | 2.7 | -3.99* | 0.0536*
CCOc1cc(CNCCc2c[nH]c3ccccc23)cc(Cl)c1OC | -0.214 | -0.6 | -4.4 | -3.17* | 0.0611*
O=C1N(c2ccccc2)C(c2cccnc2)N2CCCN12 (configuration not stated) | 0.206 | 3.8 | nt | 2.46* | 0.0872
CN1C(=O)C(=Cc2ccc(N3CCOCC3)o2)C(=O)N(C)C1=S | nt | -8.3 | -159.9 | nt | nt
O=C1NC(=O)C(=Cc2ccc(Sc3ccccc3)o2)C(=O)N1 | -2.49 | nt | -2.6 | nt | nt
SMILES | Cl transport mod | PKD1 kinase inh | Rad51 HR inh | ROMK primary | ROMK hit retest | others
CCN1C(=O)C(=Cc2ccc(N3CCOCC3)o2)C(=O)N(CC)C1=S | -1.98 | nt | i | nt | 0.0545*
CC[C@]12C=CCN3CCC4(c5cc(Br)c(OC)cc5N(C)C4[C@@](O)(C(=O)OC)[C@@H]1OC(C)=O)C32 (some centres not stated) | -0.766 | 2.9 | -3.4 | -1.28 | nt
COc1cccc(-n2c(-c3ccoc3)nc3ccccc3c2=O)c1 | nt | -5.7 | -4.0 | -1.62 | nt | KCC2 secondary=0.00656;KCC2 bumet counter=0.00407;KCC2 secondary2=0.0314;HEK293 Tl flux=0.00724;KCC2 ouabain=0.0181;HEK293 Tl flux2=0.00984
CCC(CO)NC(=O)C1C=C2c3cccc4[nH]cc(c34)CC2N(C)C1 (configuration not stated) | 0.116 | nt | 0.5 | nt | nt
O=C(c1ccc2c(c1)ncn2C1CCCCC1)N1CCC2(CC1)OCCO2 | nt | 2.2 | -8.2 | 2.41* | 0.0883
NC(=O)c1ccc(N=Nc2c(O)[nH]c(=O)[nH]c2=O)cc1 | 0.441 | -4.7 | -59.5 | nt | nt
CC1COC2N=C(N[N+](=O)[O-])NC2O1 (configuration not stated) | 0.0965 | -1.6 | -16.5 | 1.56 | nt
CC1CCC(C(C)C)C(OC(=O)Cn2c(COc3ccccc3)[n+](C)c3ccccc32)C1 (configuration not stated) | 0.017 | nt | -6.1 | -8.83* | 0.0374*
CCN(CC)c1ccc(N=Cc2c(O)n(CCc3ccc(OC)c(OC)c3)c(=O)[nH]c2=O)cc1 | -0.35 | -3.7 | -21.9 | nt | nt
COc1ccc(-n2c(=O)[nH]c3ccccc3c2=O)c(OC)c1 | 0.162 | -11.1 | -5.4 | 0.151 | nt
O=C1C2CCCN2C(c2cccnc2)N1c1ccc(Cl)cc1 (configuration not stated) | 0.178 | -9.7 | -4.4 | nt | nt
C=CCN1C(=O)/C(=C\c2ccc(N3CCOCC3)o2)C(=O)NC1=S | -2.1 | -1.0 | nt | -4.74* | 0.052*
CNC(=O)Nc1ccc(C(=O)N/N=C\C23CC[C@@H](O)CC2(O)CC[C@@H]2[C@@H]3CCC3(C)C(C4=CC(=O)OC4)CCC23O)cc1 (some centres not stated) | 0.315 | nt | 18.0 | nt | ?
COC(=O)C1C=C2c3cccc4[nH]cc(c34)CC2N(C)C1 (configuration not stated) | 0.201 | nt | nt | nt | 0.0542*
O=C1C2CCCN2C(c2cccnc2)N1c1nccs1 (configuration not stated) | 3.16* | -16.6 | nt | nt | nt | KCC2 secondary=0.0158;KCC2 bumet counter=?;KCC2 secondary2=0.0284;HEK293 Tl flux=0.00745;KCC2 ouabain=0.016;HEK293 Tl flux2=0.00991
